# Activity calls are given as the source filed them. No cut-off for these calls is given here.
# How the values were obtained:
# [1] = system: Tyrosine-protein kinase JAK2 (Homo sapiens), O60674 [V617F]; conditions: HEL 92.1.7, dose 1000.0 nM, time 3.0 hrs
# [2] = Toxicity in athymic BALB/c nude mouse xenografted with mouse Ba/F3 cells harboring JAK2 V617F mutant assessed as liver weight at 150 mg/kg, po administered for 12 days relative to control; type: organism-based, BaF3; conditions: in vivo, 288 h, time 12 day
# Summary of the method: (§1)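 Ba/F3-JAK2V617F cells (2 × 10^6 in serum-free medium) were injected into the tail vein of BALB/c nude mice. From day 4 after inoculation, mice got SB1518 by oral gavage (10 ml/kg) at 50 or 150 mg/kg once daily. Groups held 10 mice, and four naive mice gave baseline values.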
# [3] = Toxicity in athymic BALB/c nude mouse xenografted with mouse Ba/F3 cells harboring JAK2 V617F mutant assessed as weight loss at 150 mg/kg, po administered for 12 days; type: organism-based, BaF3; conditions: in vivo, 288 h, time 12 day
# Summary of the method: as §1
# [4] = Toxicity in athymic BALB/c nude mouse xenografted with mouse Ba/F3 cells harboring JAK2 V617F mutant assessed as platelet count at 150 mg/kg, po administered for 12 days by ScilVET abc hematology analyzer method; type: organism-based, BaF3; conditions: in vivo, 288 h, time 12 day
# Summary of the method: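 Engraftment model: BALB/c nude mice were given 2 × 10^6 Ba/F3-JAK2V617F cells i.v. by tail vein. Once-daily oral gavage (10 ml/kg) of 50 or 150 mg/kg began on day 4 after inoculation, with 10 mice per group and four naive mice as baseline. Blood counts were taken on a veterinary hematology analyzer.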
# [5] = Toxicity in athymic BALB/c nude mouse xenografted with mouse Ba/F3 cells harboring JAK2 V617F mutant assessed as hematocrit count at 150 mg/kg, po administered for 12 days by ScilVET abc hematology analyzer method; type: organism-based, BaF3; conditions: in vivo, 288 h, time 12 day
# Summary of the method: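 BALB/c nude mice were injected in the tail vein with 2 × 10^6 Ba/F3-JAK2V617F cells in serum-free medium. Oral dosing at 50 or 150 mg/kg once daily began on day 4, with 10 mice per group and 4 naive baseline mice. Blood counts were taken on a hematology analyzer.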
# [6] = Toxicity in SCID Beige mouse xenografted with human SET2 cells assessed as decrease in body weight at 75 mg/kg, po administered for 18 days relative to control; type: organism-based; parameters: scale not given: the % may be the effect or the level left; conditions: in vivo, 432 h, time 18 day
# [7] = Toxicity in SCID Beige mouse xenografted with human SET2 cells assessed as increase in body weight at 150 mg/kg, po administered for 18 days relative to control; type: organism-based; conditions: in vivo, 432 h, time 18 day
# [8] = Toxicity in SCID Beige mouse xenografted with human SET2 cells assessed as platelet count at 150 mg/kg, po administered for 18 days by ScilVET abc hematology analyzer method; type: organism-based; conditions: in vivo, 432 h, time 18 day
# [9] = Toxicity in SCID Beige mouse xenografted with human SET2 cells assessed as hematocrit count at 150 mg/kg, po administered for 18 days by ScilVET abc hematology analyzer method; type: organism-based; conditions: in vivo, 432 h, time 18 day
# [10] = Toxicity in SCID Beige mouse xenografted with human SET2 cells assessed as leukopenia at 150 mg/kg, po administered for 18 days by ScilVET abc hematology analyzer method; type: organism-based; conditions: in vivo, 432 h, time 18 day
# [11] = Cytotoxicity against human EPC cells derived from healthy volunteers assessed as inhibition of cell viability incubated for 48 hrs by CellTiterGlo assay; type: toxicity, cell-based
# Summary of the method: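 Erythroid progenitors expanded from PBMCs of PV patients or normal volunteers using a 2-step protocol. On day 12 of expansion, cells were exposed to compound for 48 h and viability was read by CellTiter-Glo. Day-12 cells were phenotyped by CD71/CD235A flow staining.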
# [12] = Induction of apoptosis in human EPC cells derived from polycythemia vera patients assessed as activation of caspase-3/7 level incubated for 16 hrs; type: toxicity, cell-based; conditions: human, epc, time 16 hrs
# [13] = Induction of apoptosis in human EPC cells derived from healthy volunteers assessed as activation of caspase-3/7 level incubated for 16 hrs; type: toxicity, cell-based
# [14] = Cytotoxicity against human Erythroid progenitor cells assessed as inhibition of colony growth formation; type: toxicity, cell-based, Erythroid progenitor cell
# Summary of the method: (§2)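 PBMCs from PV patients, 2–8 × 10^5 per plate, were plated in minimal methylcellulose medium with graded drug concentrations or DMSO, in triplicate. After 14 days, erythroid (BFU-E, CFU-E) and myeloid (CFU-M, CFU-GM) colonies were counted.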
# [15] = Cytotoxicity against human Myeloid progenitor cells assessed as inhibition of colony growth formation; type: toxicity, cell-based, Myeloid progenitor cell
# Summary of the method: as §2
# BaF3 = experiment: Cytotoxicity against mouse BaF3 cells expressing JAK2 V617F mutant xenografted in athymic BALB/c nude mouse assessed as inhibition of cell viability administered for 24 hrs by CellTiterGlo assay; type: toxicity, cell-based; conditions: in vivo, po, 150 mg/kg
# [16] = AUC (0 to infinity) in athymic BALB/c nude mouse xenografted with mouse BaF3 cells at 150 mg/kg, po administered for 24 hrs by HPLC analysis; type: ADME, organism-based; conditions: in vivo
# [17] = Toxicity in athymic BALB/c nude mouse xenografted with mouse Ba/F3 cells harboring JAK2 V617F mutant assessed as spleen weight at 150 mg/kg, po administered for 13 days relative to control; conditions: in vivo, 312 h
# Sequence of Tyrosine-protein kinase JAK2 (Homo sapiens), O60674 [V617F] (O60674 whole entry V617F): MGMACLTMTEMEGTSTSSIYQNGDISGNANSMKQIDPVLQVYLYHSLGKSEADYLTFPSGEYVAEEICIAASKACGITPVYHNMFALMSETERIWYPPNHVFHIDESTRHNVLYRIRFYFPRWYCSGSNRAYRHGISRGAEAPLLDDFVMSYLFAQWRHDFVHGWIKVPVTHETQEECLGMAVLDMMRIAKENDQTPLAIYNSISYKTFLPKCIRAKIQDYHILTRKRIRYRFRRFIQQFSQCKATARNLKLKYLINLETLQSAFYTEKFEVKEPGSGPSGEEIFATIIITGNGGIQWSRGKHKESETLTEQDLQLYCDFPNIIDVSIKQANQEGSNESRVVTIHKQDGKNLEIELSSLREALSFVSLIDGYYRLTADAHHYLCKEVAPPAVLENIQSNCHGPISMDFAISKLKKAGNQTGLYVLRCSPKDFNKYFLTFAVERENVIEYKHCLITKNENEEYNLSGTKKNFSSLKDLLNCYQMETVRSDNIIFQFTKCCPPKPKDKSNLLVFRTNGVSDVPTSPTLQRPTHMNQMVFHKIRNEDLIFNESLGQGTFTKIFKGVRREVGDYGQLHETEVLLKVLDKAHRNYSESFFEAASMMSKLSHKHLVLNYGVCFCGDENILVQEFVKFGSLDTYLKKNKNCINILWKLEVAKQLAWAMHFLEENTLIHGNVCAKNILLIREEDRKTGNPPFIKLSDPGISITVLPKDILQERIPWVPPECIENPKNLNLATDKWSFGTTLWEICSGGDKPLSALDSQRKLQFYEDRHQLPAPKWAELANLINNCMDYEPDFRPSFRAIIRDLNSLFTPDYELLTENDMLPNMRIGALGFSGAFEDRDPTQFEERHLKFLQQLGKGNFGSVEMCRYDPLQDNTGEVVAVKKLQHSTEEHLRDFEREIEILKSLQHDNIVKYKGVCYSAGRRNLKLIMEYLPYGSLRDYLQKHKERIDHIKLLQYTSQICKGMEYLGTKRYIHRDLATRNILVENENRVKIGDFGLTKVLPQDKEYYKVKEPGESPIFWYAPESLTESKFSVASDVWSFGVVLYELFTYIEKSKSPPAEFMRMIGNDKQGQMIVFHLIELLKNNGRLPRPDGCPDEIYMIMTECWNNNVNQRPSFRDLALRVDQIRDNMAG
inhibition [1],AUC(0-inf) [16] [ng·h/mL],SMILES,Activity [2] [%],Activity [3],Activity [4],Activity [5],Activity [6] [%],Activity [7] [%],Activity [8],Activity [9],Activity [10],IC50 at 48 h [11] [nM],Activity [12],EC50 at 16 h ([13]; EPC cells derived from healthy volunteers) [nM],"Activity ([13]; epc, 16 h)",IC50 [14] [nM],IC50 [15] [nM],FIC50 (BaF3) [µM],Activity [17] [%]
Active,,CC(C)(C)c1nc2c3ccc(F)cc3c3c(=O)[nH]ccc3c2[nH]1,,,,,,,,,,,,,,,,,
Active,,Cc1cnc(Nc2ccc(OCCN3CCCC3)cc2)nc1Nc1cccc(S(=O)(=O)NC(C)(C)C)c1,,,,,,,,,,,,,,,,,
,220,C1=C/COCc2cc(ccc2OCCN2CCCC2)Nc2nccc(n2)-c2cccc(c2)COC/1 [PACRITINIB],92,Non-Toxic,Non-Toxic,Non-Toxic,10.1,0.2,Non-Toxic,Non-Toxic,Non-Toxic,230,Dose-Dependent Effect,224,Dose-Dependent Effect,63,63,0.16,60

# — ChEMBL document CHEMBL5705894, “SB1518, a novel macrocyclic pyrimidine-based JAK2 inhibitor for the treatment of myeloid and lymphoid malignancies” (Leukemia, 2011)
